Experimental data from PMC5214883 (Molecular cancer therapeutics, 2016).
Non-standard residues stand in square brackets, D forms with d. Residues, ends and D or L forms follow the SMILES beside them. *: point of attachment. Dolaproine = CO[C@@H]([C@@H]1CCCN1)[C@@H](C)C(=O)O; Dil = CC[C@H](C)[C@H](NC)[C@@H](CC(=O)O)OC; X1 = C[C@@H](N*)[C@@H](O)c1ccccc1; NMeV = CN[C@H](C(=O)O)C(C)C

Experiments:
[1] = Linker stability assay in mouse serum; format: in vitro ADME
SKRC-52 xenografts [2] = assay: Therapy experiments in mice bearing subcutaneous SKRC-52 tumors; format: in vivo, Balb/c nu/nu mice; settings: 250 nmol/Kg, ten daily administrations
[3] = Linker stability assay in PBS; format: physicochemical; settings: pH 7.4
Dose escalation study = assay: Dose escalation study; set-up: species or system Balb/c nu/nu mice; settings: female, athymic Balb/c nu/nu, mouse, in vivo
Procedure, shortened: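 Escalating doses (250 or 500 nmol/Kg) were given as five injections on five consecutive days to […] female athymic Balb/c nu/nu mice aged 8–10 weeks. An acetazolamide-targeted prodrug was compared with an untargeted analogue, with three mice per group.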

[4] = system: CAIX-expressing SKRC-52 cells; assay: In vitro cytotoxicity assay; format: cell-based, human; settings: read-out: IC50 (cytotoxicity), 72 h, 37 °C, MTS
SKRC-52 xenografts [5] = settings: cited from earlier work

With `CC[C@H](C)[C@@H]([C@@H](CC(=O)N1CCC[C@H]1[C@H](OC)[C@@H](C)C(=O)N[C@H](C)[C@@H](O)c1ccccc1)OC)N(C)C(=O)[C@@H](NC(=O)[C@H](C(C)C)N(C)C(=O)OCc1ccc(NC(=O)[C@H](CCCNC(N)=O)NC(=O)[C@@H](NC(=O)CCCCCN2C(=O)CC(SC[C@H](NC(=O)[C@H](CC(=O)O)NC(=O)[C@H](CCCNC(=N)N)NC(=O)[C@H](CC(=O)O)NC(=O)CCCCn3cc(CCCC(=O)Nc4nnc(S(N)(=O)=O)s4)nn3)C(=O)O)C2=O)C(C)C)cc1)C(C)C` (some centres unmarked) [Compound 4a] the “main release product (mass spectrometric analysis)” value ([1]; degradation profile in mouse serum) was “free MMAE”, the “conjugate intact after 6 hours in mouse serum” value ([1]; mouse serum, 37 °C, 6 hours, LC-MS) was over 70% and the half-life ([1]; mouse, mouse serum) was about 7 h. The “acute toxicity and body weight” value (SKRC-52 xenografts [2]) was “no acute toxicity and no significant weight loss”, the durable complete response (SKRC-52 xenografts [2]) was “One out of five” and the half-life at 100 μg/ml [3] was over 48 h. It also gave an MTD at 5 days (Dose escalation study) of 0.5 µmol/kg.
In the case of `CC[C@H](C)[C@@H]([C@@H](CC(=O)N1CCC[C@H]1[C@H](OC)[C@@H](C)C(=O)N[C@H](C)[C@@H](O)c1ccccc1)OC)N(C)C(=O)[C@@H](NC(=O)[C@@H](NC)C(C)C)C(C)C` [MMAE, monomethyl auristatin E] (H-[NMeV]V[Dil][Dolaproine]-X1), the IC50 [4] is reported as 1500 pM.
`COc1cccc2c1C(=O)c1c(O)c3c(c(O)c1C2=O)C[C@@](O)(C(=O)CO)C[C@@H]3O[C@H]1C[C@H]2[C@H](O[C@@H]3[C@@H](OC)OCCN32)[C@H](C)O1` [PNU-159682] gave an IC50 [4] of 160 pM.
For `CNC(=O)c1cc(Oc2ccc(NC(=O)Nc3ccc(Cl)c(C(F)(F)F)c3)cc2)ccn1` [sorafenib], the “activity against SKRC-52 tumors” value (SKRC-52 xenografts [5]) is given as “did not display any detectable activity”.
In the case of `CCN(CC)CCNC(=O)c1c(C)[nH]c(/C=C2\C(=O)Nc3ccc(F)cc32)c1C` [sunitinib], the “activity against SKRC-52 tumors” value (SKRC-52 xenografts [5]) is listed as “did not display any detectable activity”.
